Data: ChEMBL document CHEMBL4368914, “Tricyclic Indazoles-A Novel Class of Selective Estrogen Receptor Degrader Antagonists” (J Med Chem, 2019)

system: not listed separately; test: Fraction unbound in Alderley Park Han Wistar rat plasma by equilibrium dialysis; type: ADME, cell-free; details: not given
Summary of the method: (§1)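 Equilibrium dialysis from DMSO stock in 10% plasma, either Alderley Park Han Wistar rat plasma or human plasma.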

fraction unbound	Structure (SMILES)
0.034	CC(C)CN1[C@H](c2ccc(/C=C/C(=O)O)cc2)c2ccc3[nH]ncc3c2C[C@H]1C

target: T1, Estrogen receptor (Homo sapiens, UniProt P03372); test: Binding affinity to recombinant human GST-tagged ERalpha LBD expressed in baculovirus-infected insect cells by lantha screen assay; details: not given
T1 sequence (P03372 whole entry): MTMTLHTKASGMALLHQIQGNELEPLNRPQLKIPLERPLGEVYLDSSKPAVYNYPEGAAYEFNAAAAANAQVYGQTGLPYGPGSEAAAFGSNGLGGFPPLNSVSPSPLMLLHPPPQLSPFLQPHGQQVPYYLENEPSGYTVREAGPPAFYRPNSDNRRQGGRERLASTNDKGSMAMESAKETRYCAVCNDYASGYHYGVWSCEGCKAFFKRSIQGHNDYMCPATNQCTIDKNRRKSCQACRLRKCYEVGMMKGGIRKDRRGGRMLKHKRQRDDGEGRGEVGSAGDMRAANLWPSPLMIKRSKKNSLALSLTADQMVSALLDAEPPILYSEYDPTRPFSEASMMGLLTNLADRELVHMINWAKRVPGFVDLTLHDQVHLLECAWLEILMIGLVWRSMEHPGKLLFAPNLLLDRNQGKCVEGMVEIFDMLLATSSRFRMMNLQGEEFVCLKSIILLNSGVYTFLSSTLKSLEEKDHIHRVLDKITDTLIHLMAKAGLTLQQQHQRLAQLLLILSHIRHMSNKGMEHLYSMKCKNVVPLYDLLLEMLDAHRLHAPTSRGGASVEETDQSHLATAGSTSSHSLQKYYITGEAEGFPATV

IC50 [nM]	Structure (SMILES)
10	CC(C)CN1[C@H](c2ccc(/C=C/C(=O)O)cc2)c2ccc3[nH]ncc3c2C[C@H]1C

system: not listed separately; test: Glutathione reactivity in human liver microsomes assessed as GSH trapping ratio of compound to clozapine; type: ADME, Microsome; details: not given
Summary of the method: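 Glutathione trapping in human liver microsomes, expressed as a ratio to clozapine.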

Ratio	Structure (SMILES)
< 0.04	CC(C)CN1[C@H](c2ccc(/C=C/C(=O)O)cc2)c2ccc3[nH]ncc3c2C[C@H]1C

system: not listed separately; test: Intrinsic clearance in rat hepatocytes assessed per million cells; type: ADME, cell-based, Hepatocyte; details: read-out: CLH
Summary of the method: (§2)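 Rate of metabolism (µl/min/10⁶ cells) measured from DMSO stock in isolated hepatocytes diluted to 1x10⁶ cells/mL.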

hepatocyte CLint [µL/min/1e6 cells]	Structure (SMILES)
7	CC(C)CN1[C@H](c2ccc(/C=C/C(=O)O)cc2)c2ccc3[nH]ncc3c2C[C@H]1C

target: T1, Estrogen receptor; test: Induction of ERalpha degradation in human MCF7 cells after 18 to 24 hrs by in multiplexed cell assay; type: cell-based; details: not given
Summary of the method: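 MCF-7 cells were kept at 37 °C, 5% CO₂ in phenol red-free RPMI1640 with 5% charcoal-stripped FCS and 2 mmol/L glutamine. Compounds came from 10 mmol/L DMSO stocks.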

IC50 [nM]	Structure (SMILES)
0.631	CC(C)CN1[C@H](c2ccc(/C=C/C(=O)O)cc2)c2ccc3[nH]ncc3c2C[C@H]1C

system: not listed separately; test: Intrinsic clearance in human hepatocytes assessed per million cells; type: ADME, cell-based, Hepatocyte; details: read-out: CLH; summary of the method: as §2

hepatocyte CLint [µL/min/1e6 cells]	Structure (SMILES)
30	CC(C)CN1[C@H](c2ccc(/C=C/C(=O)O)cc2)c2ccc3[nH]ncc3c2C[C@H]1C

system: not listed separately; test: Fraction unbound in 10% human plasma by equilibrium dialysis; type: ADME, cell-free; details: 10% plasma; summary of the method: as §1

fraction unbound	Structure (SMILES)
0.022	CC(C)CN1[C@H](c2ccc(/C=C/C(=O)O)cc2)c2ccc3[nH]ncc3c2C[C@H]1C
